This passage reports folding enthalpy and Tm results from the array DNA melting data of Ke et al. (doi:10.1101/2024.01.08.574731).

Series [1] can be described thus: folding enthalpy; higher = less favourable; fluorescence melt of hairpins on a sequencing array, two-state fit. To be noted: sodium 0.088 M. Summed up: (§1)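 Cy3 signals were normalised both to pre-quench Cy3 and to control constructs. They came from library hairpins carrying annealed Cy3 and quencher oligos on a sequenced MiSeq flow cell, imaged in 50 mM Na-HEPES pH 8.0, 25 mM NaCl, in 2.5 °C steps up to 60 °C. Bootstrapped two-state fits gave melting temperature and folding enthalpy, and four replicates were combined by inverse variance. Fitted temperatures were then raised by 9.35 °C to match UV melts.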

Series [2] is described as follows: melting temperature; fluorescence melt of hairpins on a sequencing array, two-state fit, raised by 9.35 °C to match UV melts. To be noted: sodium 0.088 M. Summed up:
as §1

For GGGGTCGGAAACGGCCCC ((((.((....)).)))), the folding enthalpy in series [1] was -31.7 kcal/mol. In addition, in series [2], the Tm was 67.9 °C.

For GGGGTGAAAACCCC (((((....))))), the folding enthalpy in series [1] is -21.1 kcal/mol. Further, in series [2], the Tm was determined as 66.6 °C.

Take GGGGTGGAAACACCCC ((((((....)))))): in series [1], the folding enthalpy was -38.9 kcal/mol. For the same sequence, the Tm in series [2] is 68.8 °C.

GGGGTGGGAAACCACCTC (.(((((....))))).): in series [1], the folding enthalpy was -16.2 kcal/mol. Besides, the Tm in series [2] stood at 55.2 °C.

On to GGGGTGGGAAACCGCCTC (.((.((....)).)).), for which the folding enthalpy in series [1] was -18.6 kcal/mol. Also, the Tm in series [2] amounted to 49.6 °C.

On to GGGGTGGGAAACCGCTCC ((.(.((....)).).)), for which, in series [1], the folding enthalpy is -21.9 kcal/mol. Further, the Tm in series [2] was determined as 47.7 °C.

GGGGTTCGAAAGAACCC (((.(((....)))))): the folding enthalpy in series [1] is -17.9 kcal/mol. For the same sequence, in series [2], the Tm worked out at 69.3 °C.

Turning to GGGGTTGGAAACAGCCCC ((((.((....)).)))), the folding enthalpy in series [1] was -44.7 kcal/mol. Besides, the Tm in series [2] came to 57.9 °C.

GGGGTTGGAAACGACCTC (.(((.(....).))).): the folding enthalpy in series [1] is -20.7 kcal/mol. Besides, the Tm in series [2] is 40.3 °C.

With GGGTAACCGAAAGGTCCC (((..(((....)))))), the folding enthalpy in series [1] was -18 kcal/mol. The Tm in series [2] was 45.8 °C.

As for GGGTAACGAAAGTTCCC (((.(((....)))))), the folding enthalpy in series [1] was -24.4 kcal/mol. Also, the Tm in series [2] stood at 50.1 °C.

As to GGGTAAGGAAACTCACCC ((((.((....)).)))), the folding enthalpy in series [1] was -28.4 kcal/mol. Moreover, the Tm in series [2] amounted to 36.8 °C.

For GGGTACCCGAAAGGGCCC (((..(((....)))))), in series [1], the folding enthalpy is -18.6 kcal/mol. The Tm in series [2] is 47.8 °C.

In the case of GGGTACGAAAGTAATCCC ((((((....)))..))), the folding enthalpy in series [1] is -20.7 kcal/mol. Moreover, the Tm in series [2] stood at 39 °C.

Regarding GGGTACGAAAGTACACCC ((((((....)))..))), the folding enthalpy in series [1] was -13.4 kcal/mol. Moreover, in series [2], the Tm came to 50.2 °C.

Regarding GGGTACGAAAGTAGACCC ((((((....)))..))), in series [1], the folding enthalpy is -19.2 kcal/mol. Further, the Tm in series [2] amounted to 46.2 °C.

Turning to GGGTACGGAAACACACCC ((((..(....)..)))), the folding enthalpy in series [1] was -21.9 kcal/mol. Moreover, the Tm in series [2] came out at 32.6 °C.

GGGTACGGAAACGTATCC ((.((((....)))).)): the folding enthalpy in series [1] was -30.1 kcal/mol. For the same sequence, the Tm in series [2] came out at 51.8 °C.

Consider GGGTACTCGAAAGAGCCC (((..(((....)))))), for which, in series [1], the folding enthalpy was -19.6 kcal/mol. Also, the Tm in series [2] amounted to 39.6 °C.

With GGGTAGCGAAAGCTCCC (((.(((....)))))), the folding enthalpy in series [1] was -40.3 kcal/mol. In addition, in series [2], the Tm is 53.6 °C.

As to GGGTAGGGAAACCTACCC (((((((....))))))), in series [1], the folding enthalpy is -50.9 kcal/mol. For the same sequence, in series [2], the Tm worked out at 64 °C.

In the case of GGGTATGCGAAAGCACCC (((..(((....)))))), in series [1], the folding enthalpy is -21.2 kcal/mol. Further, the Tm in series [2] was found to be 50.4 °C.

Consider GGGTATGGAAACATACTC (.(((((....))))).), for which the folding enthalpy in series [1] is -23 kcal/mol. Besides, in series [2], the Tm came out at 44.8 °C.

Take GGGTATGGAAACATGCCC (((.(((....))).))): the folding enthalpy in series [1] was -50.4 kcal/mol. In addition, the Tm in series [2] was 54.3 °C.

Turning to GGGTATGGAAACATGTCC ((..(((....)))..)), in series [1], the folding enthalpy was -15.6 kcal/mol. For the same sequence, the Tm in series [2] amounted to 34 °C.

Regarding GGGTATGGAAACGTACCC (((((.(....).))))), the folding enthalpy in series [1] is -42.7 kcal/mol. Moreover, the Tm in series [2] turned out to be 50.1 °C.

As for GGGTCAGGAAACCAACCC ((((..(....)..)))), in series [1], the folding enthalpy was -15.7 kcal/mol. Moreover, the Tm in series [2] came out at 33 °C.

In the case of GGGTCAGGAAACTAACCC ((((.((....)).)))), the folding enthalpy in series [1] was -25.4 kcal/mol. In series [2], the Tm came to 38.2 °C.

As for GGGTCCCGAAAGGGCCC (((.(((....)))))), the folding enthalpy in series [1] was -29.5 kcal/mol. Besides, the Tm in series [2] stood at 68 °C.

Consider GGGTCCGAAAGGAACCC ((((((....))).))), for which, in series [1], the folding enthalpy was -22.1 kcal/mol. Further, the Tm in series [2] was 64.1 °C.
